Screening results deposited in PubChem by Johns Hopkins Ion Channel Center.
MrgX1 PAM – human MrgX1 positive allosteric modulation, primary screen | 310,000 compounds, 0.63% hits | MrgX1-HEK293, Fluo-4 calcium flux, FDSS; stronger effect = higher value | AID 588675 | Q96LB2 | B-score at 10 µM;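 active = plate-corrected calcium response at least 3 library SD above typical, normal starting fluorescence, not activating the receptor alone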;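 also: compound read alongside a low EC10 to EC30 dose of BAM8-22 agonist; peak minus trough fluorescence over baseline measured at the second addition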
Target sequence (Q96LB2 whole entry, looked up): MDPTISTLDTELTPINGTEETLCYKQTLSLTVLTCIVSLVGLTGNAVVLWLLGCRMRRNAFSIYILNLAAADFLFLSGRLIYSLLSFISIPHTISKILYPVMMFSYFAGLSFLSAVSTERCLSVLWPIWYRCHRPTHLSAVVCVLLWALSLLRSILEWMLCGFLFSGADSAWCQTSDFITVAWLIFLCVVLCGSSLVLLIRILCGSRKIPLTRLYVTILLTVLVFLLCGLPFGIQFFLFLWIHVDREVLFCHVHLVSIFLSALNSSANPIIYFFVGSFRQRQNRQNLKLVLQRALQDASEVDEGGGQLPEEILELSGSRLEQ
RGS4 inh – human RGS4 inhibition. 310,000 compounds, 0.45% hits. AID 463165. P49798. B-score at 10 µM. HEK293 M3R/RGS4 inducible, Fluo-4 calcium flux; stronger effect = higher value; triggered by carbachol at its EC20;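 active = B-score, a plate-corrected calcium signal, over three deviations above library mean, with baseline fluorescence within five deviations of library mean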;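 also: RGS4 expression induced by doxycycline in cells with stable M3 receptor; B-score is computed from the integrated fluorescence ratio over baseline after carbachol; higher B-score means a larger calcium signal and so more RGS4 inhibition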
Target sequence (P49798 whole entry, looked up): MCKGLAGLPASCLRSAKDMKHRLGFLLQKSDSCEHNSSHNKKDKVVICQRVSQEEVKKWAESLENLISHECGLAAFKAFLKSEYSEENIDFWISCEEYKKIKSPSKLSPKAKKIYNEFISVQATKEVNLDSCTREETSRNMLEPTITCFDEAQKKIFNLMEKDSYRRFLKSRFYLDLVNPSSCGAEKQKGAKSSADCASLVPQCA
MrgX1 antag – blocks BAM8-22 activation of human MrgX1 receptor; Q96LB2; MRGX1-HEK293 calcium flux, Fluo-4, BAM8-22 antagonism; stronger effect = lower value; B-score at 10 µM; 310,000 compounds, 1.3% hits; AID 588676;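 active = calcium-response B-score plate-corrected more than 3 library SD below zero, starting fluorescence within 5 deviations, no agonist response on first addition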;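 also: peak minus trough fluorescence over baseline after final BAM8-22 challenge near maximal dose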
RGS4 act – RGS4 potentiation or activation; HEK293 M3R/inducible RGS4, carbachol calcium flux Fluo4; stronger effect = lower value; B-score at 10 µM; 310,000 compounds, 0.92% hits;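 active = B-score of the integrated calcium signal more than 4 SD below the library mean, with starting fluorescence not abnormally high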;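 also: negative B-score means reduced calcium response which marks RGS4 activation or potentiation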
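Reagent: ECmax carbachol challenge; Test system: M3R-expressing HEK293 line, RGS4 induced by doxycycline; Schedule: overnight RGS4 induction, 30 min dye load 37 °C, 20 min compound RT; Detection: calcium dye Fluo4 fluorescence; Read-out: Agonist-evoked peak-minus-minimum fluorescence over baseline, integrated ratio, B score.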
MrgX1 ag – agonists of human MrgX1 receptor. Q96LB2. 310,000 compounds, 0.44% hits. B-score at 10 µM. MrgX1-HEK293 cells, Fluo-4 calcium fluorescence, agonist mode; stronger effect = higher value;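 active = calcium response B-score plate-corrected fluorescence ratio at least 3 library SD, with starting fluorescence B-score inside 5 SD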
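System – MrgX1-expressing HEK293 cells · Incubation – cells plated overnight, dye loaded 0.5 h 37 °C, 0.5 h room temperature · Technique – kinetic Fluo-4 NW fluorescence of intracellular calcium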
MrgX1 ag reconf – reconfirmed activator of human MrgX1 receptor signaling; AID 602412; shares compounds with MrgX1 ag; 600 compounds, 78% hits; activation, % at 10 µM; MrgX1-HEK293, Fluo-4 calcium fluorescence, FDSS;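 active = calcium signal rise, corrected for plate position, at least 3 library SD high, with starting brightness within 5 such deviations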; also: reference of the scale not given here
HEK293 Ca flux – MrgX1 antagonist counter-screen hit in parental HEK293 cells. shares compounds with MrgX1 antag. Fluo-4 calcium fluorescence, FDSS. 4,000 compounds, 2% hits. fluorescence ratio F(max-min)/F0 at 10 µM;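 active = duplicate-averaged calcium fluorescence ratio at least three times the standard deviation of buffer wells, a nonspecific response in parental cells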
HEK293 Ca counter – MrgX1 allosteric activator counter-screen hit in parental HEK293 cells. shares compounds with MrgX1 antag. parental HEK293 calcium flux, Fluo-4 fluorescence ratio; stronger effect = higher value. fluorescence ratio F(max-min)/F0 at 10 µM. 4,000 compounds, 0.4% hits. AID 624114;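 active = calcium fluorescence ratio, averaged over duplicates, at least 3 SD of the buffer-well ratio, meaning a nonspecific response in receptor-free cells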;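 also: untransfected parental HEK293 lacking MrgX1 used as counterscreen for MrgX1 allosteric activators; fluorescence change taken during the second addition on a kinetic imager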
HEK293 Ca cntr2 – counter-screen for MrgX1 activators: effect in parental HEK293 cells. shares compounds with MrgX1 antag. Fluo-4 calcium fluorescence (FDSS); stronger effect = higher value. fluorescence ratio F(max-min)/F0 at 10 µM. 4,000 compounds, 8.7% hits;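 active = calcium fluorescence ratio at least three times the spread of buffer wells, meaning a non-specific response in parental cells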
Large screens that a line does not name were inactive (follow-up assays come after a bar, where shown). Hits are enriched below; roughly 3.5% of the tested compounds scored in any of these assays.

Cc1ccc(C)c2nc3sc(C(=O)N4CCOCC4)c(N)c3cc12	MrgX1 ag 31 | MrgX1 ag reconf 284% | HEK293 Ca flux inactive | HEK293 Ca counter inactive | HEK293 Ca cntr2 82
O=C(NC1CCCCC1)c1noc2c1CCCCC2	none
O=C1CC(O)(C(F)(F)F)Oc2c1ccc1ccccc21 (stereo not given)	MrgX1 ag 90 | MrgX1 ag reconf 565% | HEK293 Ca flux inactive | HEK293 Ca counter inactive | HEK293 Ca cntr2 103
c1ccc2c(c1)[nH]c1c(N3CCSCC3)ncnc12	MrgX1 ag 32 (no result: RGS4 inh, RGS4 act) | MrgX1 ag reconf 186% | HEK293 Ca flux inactive | HEK293 Ca counter inactive | HEK293 Ca cntr2 inactive
O=C(Nc1ccc2oc(-c3ccccc3Cl)nc2c1)c1ncn[nH]1	MrgX1 ag 55 | MrgX1 ag reconf inactive | HEK293 Ca flux inactive | HEK293 Ca counter inactive | HEK293 Ca cntr2 inactive
Cc1nn(Cc2ccccc2)c2c1C(c1cccc(Cl)c1)C(C#N)=C(N)O2 (stereo not given)	MrgX1 ag 35 | MrgX1 ag reconf 174% | HEK293 Ca flux inactive | HEK293 Ca counter inactive | HEK293 Ca cntr2 47
Cc1cccc(CCN2CCN=C2Nc2ccccc2)c1	MrgX1 ag 50 (no result: RGS4 inh, RGS4 act) | MrgX1 ag reconf 278% | HEK293 Ca flux inactive | HEK293 Ca counter inactive | HEK293 Ca cntr2 67
COc1ccnc(CSC(N)=Nc2ccccc2C(F)(F)F)c1	MrgX1 ag 33 | MrgX1 ag reconf 102% | HEK293 Ca flux inactive | HEK293 Ca counter inactive | HEK293 Ca cntr2 inactive
Cc1cc(Br)ccc1OCCOCCN1CCCC1	none
O=[N+]([O-])c1ccccc1S(=O)(=O)Nc1nc2ccccc2s1	none
Cc1ccccc1-n1c(CSC(=N)N)nc2ccccc2c1=O	MrgX1 ag 43 | MrgX1 ag reconf 221% | HEK293 Ca flux inactive | HEK293 Ca counter inactive | HEK293 Ca cntr2 inactive
COc1ccc(N=N/C(=C\O)C(=O)c2cccs2)cc1	none
CCN(CC)CCCCCC(=O)Nc1ccccc1C(=O)Nc1ccccc1	none
CC1CC(C)CN(C(=O)c2cc(-c3ccncc3)nc3ccccc23)C1 (stereo not given)	none
Cc1nc(N2CCOCC2)c2c(C)c(C(=O)Nc3ccc(F)cc3Cl)sc2n1	none
CSc1cccc(NC(=O)C2CCN(S(=O)(=O)c3ccc(F)cc3)CC2)c1	none
CC1(C)OC(=O)C(=NNc2ccc(Br)cc2)C(=O)O1	none
Cc1cc2ccc3ccccc3c2cc1CN(C)C	none
CCn1c2ccccc2c2cc(CN3CCN(S(=O)(=O)CC)CC3)ccc21	none
CCOc1ccccc1/C=C/c1onc(C)c1S(=O)(=O)N1CCC(C(=O)N2CCCCCC2)CC1	none
CCOc1ccc(C(C)=O)cc1CSC(=N)N	MrgX1 ag 30 | MrgX1 ag reconf 164% | HEK293 Ca flux inactive | HEK293 Ca counter inactive | HEK293 Ca cntr2 inactive
COc1ccc(C(=O)/C=C2/C(=O)Nc3ccccc32)c(OC)c1	none
CCN(c1nc(N)c(C(=O)N=C(N)N)nc1Cl)C(C)C	MrgX1 ag 36 | MrgX1 ag reconf 233% | HEK293 Ca flux inactive | HEK293 Ca counter inactive | HEK293 Ca cntr2 inactive
C=CCN(C(=O)CNC(=O)c1ccco1)C(C(=O)NC1CCCCC1)c1ccc(OC)cc1OC (stereo not given)	none
CNc1nc(NCc2ccccc2)c2ccccc2n1	MrgX1 ag 76 | MrgX1 ag reconf 253% | HEK293 Ca flux inactive | HEK293 Ca counter inactive | HEK293 Ca cntr2 inactive
Oc1cccc(Nc2nc(O)c(/C=C3\C=Nc4ccccc43)s2)c1	MrgX1 ag 39 (no result: RGS4 inh, RGS4 act) | MrgX1 ag reconf 416% | HEK293 Ca flux inactive | HEK293 Ca counter inactive | HEK293 Ca cntr2 76
